The values below come from ChEMBL document CHEMBL4339193, “Phenotypic Screening-Based Identification of 3,4-Disubstituted Piperidine Derivatives as Macrophage M2 Polarization Modulators: An Opportunity for Treating Multiple Sclerosis” (J Med Chem, 2019).

Data set [1] has as its system Mus musculus. As to the kind of experiment: Induction of M2 polarization in C57BL/6J mouse model of MOG (35 to 55 residues)/pertussis toxin/complete Freund's adjuvant-induced experimental allergic encephalomyelitis assessed as CD206 level in CNS at 200 mg/kg, ig administered daily starting from 7 days post-immunization measured after 13 to 19 days post-immunization by flow cytometry analysis (reference value: 7.8%). The class given is functional. In outline: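 MOG35-55/CFA EAE mice were dosed daily in saline from day 7 and sampled between days 13 and 19. Cells came from spleen and dLN by mechanical dissociation and from CNS by collagenase IV/Percoll. They were stained for F4/80 with CD206 (M2) or CD86 (M1), and each was read by flow cytometry as a percentage of total F4/80+ macrophages.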
(In general: A flow cytometer gives signals particle by particle.)

Data set [2] concerns Mus musculus. As to the kind of experiment: Antiinflammatory activity in C57BL/6J mouse model of MOG (35 to 55 residues)/pertussis toxin/complete Freund's adjuvant-induced experimental allergic encephalomyelitis assessed as TH17 cell population in spinal cord by measuring IL17 level at 200 mg/kg, ig administered daily starting from 7 days post-immunization measured after 14 to 21 days post-immunization by flow cytometry analysis (reference value: 7.7%). The class given is functional. An outline of the steps:
(§1)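 EAE induced with MOG35-55 (2 mg/ml in PBS) emulsified in CFA containing 4 mg/ml heat-killed M. tuberculosis H37Ra, injected s.c. into the neck and both hindlegs. Drug in saline daily from day 7. Between days 13 and 19, CNS mononuclear cells were taken by collagenase IV digestion and a 70%/30% Percoll gradient. Cells were restimulated 5 h with brefeldin A 2 µg/ml, PMA 0.1 µg/ml and ionomycin 0.5 µg/ml, stained for surface CD4, fixed and permeabilised, then stained intracellularly for IFN-γ/IL-17A. Analysed by flow cytometry; n=4 mice per group.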

Data set [3] concerns Mus musculus. Briefly: Antiinflammatory activity in C57BL/6J mouse model of MOG (35 to 55 residues)/pertussis toxin/complete Freund's adjuvant-induced experimental allergic encephalomyelitis assessed as TH1 cell population in spinal cord by measuring IFNgamma level at 200 mg/kg, ig administered daily starting from 7 days post-immunization measured after 14 to 21 days post-immunization by flow cytometry analysis (reference value: 22.3%). The class given is functional. An outline of the steps: as §1

The subject of data set [4] is Mus musculus. Briefly: Antiinflammatory activity in C57BL/6J mouse model of MOG (35 to 55 residues)/pertussis toxin/complete Freund's adjuvant-induced experimental allergic encephalomyelitis assessed as reduction in demyelination in spinal cord at 200 mg/kg, ig administered daily starting from 7 days post-immunization measured after 14 days post-immunization by H and E staining based microscopic analysis. Type of data set: functional, organism-based. An outline of the steps: (§2)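 EAE mice dosed daily in saline from day 7 were perfused with PBS and fixed in 4% PFA on day 14; spinal cords were taken. For LFB, frozen OCT sections sat 3 h in 0.1% Luxol Fast Blue at 56-60°C, were differentiated in 0.05% lithium carbonate for 10-12 s, cleared in 70% ethanol, dehydrated and mounted. For H&E, paraffin sections were stained to assess inflammation.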

For data set [5], the system named is Mus musculus. Briefly: Antiinflammatory activity in C57BL/6J mouse model of MOG (35 to 55 residues)/pertussis toxin/complete Freund's adjuvant-induced experimental allergic encephalomyelitis assessed as reduction in demyelination in spinal cord at 200 mg/kg, ig administered daily starting from 7 days post-immunization measured after 14 days post-immunization by LFB staining based microscopic analysis. The class given is functional, organism-based. An outline of the steps:
as §2

The test system of data set [6] is BMDM. Briefly: Inhibition of LPS-induced M1 polarization in C57BL/6J mouse BMDM cells assessed as down regulation of Mcp1 mRNA expression at 300 nM measured after 24 hrs by qRT-PCR analysis. Type of data set: functional, cell-based. In outline: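 BMDMs pre-incubated 24 h with 50 ng/ml LPS to induce M1, then treated 24 h with 300 nM compound. Total RNA extracted with Trizol; Mcp1, Inos and Cd86 mRNA measured by qRT-PCR. Mean ± SEM.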
A general note: Real-time PCR tracks product formation cycle by cycle.

Data set [7] relates to RAW264.7. Briefly: Inhibition of M1 polarization in mouse RAW264.7 cells assessed as down regulation of IL1R2 mRNA expression at 300 nM measured after 24 hrs by qRT-PCR analysis. Type of data set: functional, cell-based.
The subject of data set [8] is RAW264.7. Briefly: Modulation of M2 polarization in mouse RAW264.7 cells assessed as up regulation of MRC1 mRNA expression at 300 nM measured after 24 hrs by qRT-PCR analysis. Type of data set: functional, cell-based.
Data set [9] has as its system RAW264.7. As to the kind of experiment: Modulation of M2 polarization in mouse RAW264.7 cells assessed as up regulation of IL13RA1 mRNA expression at 300 nM measured after 24 hrs by qRT-PCR analysis. The class given is functional, cell-based.
Data set [10] in a line: AUC (0 to infinity) in Sprague-Dawley rat at 10 mg/kg, iv administered as single dose by LC/MS analysis. Type of data set: ADME, organism-based. Set-up: dose 10 mg/kg, time infinity, route intravenous. Particulars: in vivo. In outline: (§3)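 Single dose in rats; venous blood (100 µL) drawn at 0, 0.5, 1, 2, 4, 8 and 12 h, plasma separated by centrifugation and held at -20 °C. Compound measured by LC/MS; Cmax, Tmax, t1/2 and AUC derived from the concentration–time data.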

A short description of data set [11]: Cmax in Sprague-Dawley rat at 10 mg/kg, iv administered as single dose by LC/MS analysis. Type of data set: ADME, organism-based. Set-up: dose 10 mg/kg, route intravenous. Particulars: in vivo. In outline: as §3
Data set [12] in a line: Oral bioavailability in Sprague-Dawley rat at 50 mg/kg administered as single dose via gavage by LC/MS analysis. The class given is ADME, organism-based. The settings on record: in vivo.
Data set [13] can be described thus: AUC (0 to t) in Sprague-Dawley rat at 50 mg/kg, po administered as single dose via gavage by LC/MS analysis. The class given is ADME, organism-based. Particulars: in vivo. In outline:
as §3

The test system of data set [14] is RAW264.7. As to the kind of experiment: Modulation of M1 polarization in mouse RAW264.7 cells assessed as change in Mcp1 mRNA expression at 300 nM measured after 24 hrs by qRT-PCR analysis relative to control. Type of data set: functional, cell-based. The settings on record: RAW264.7, 24 h, read-out: FC. An outline of the steps: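 RAW264.7 cells (DMEM, 10% FBS) exposed 24 h to 300 nM compound alone; LPS 50 ng/ml as positive control. Mcp1 mRNA by qRT-PCR; fold change = dosed group level / control group level.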

The test system of data set [15] is BMDM. As to the kind of experiment: Antiinflammatory activity in LPS-induced C57BL/6J mouse BMDM cells assessed as suppression of M1 macrophage-stimulated CD4 positive T-cell proliferation at 300 nM preincubated for 48 hrs followed by CD4 positive T-cell addition and measured after 72 hrs by CFSE dye based FACS analysis. Type of data set: functional. In outline:
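BMDMs given 300 nM compound with 50 ng/ml LPS for 48 h on day 5 of differentiation; drug removed day 7. Cells then cocultured 1:1 with CFSE-labelled negatively selected naïve CD4+ T cells plus 500 ng/ml anti-CD3 and 500 ng/ml anti-CD28. T-cell proliferation (CFSE MFI, % proliferated) read by flow cytometry after 72 h. Mean ± SEM, at least three independent experiments.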

The target of data set [16] is Signal transducer and activator of transcription 3 (Mus musculus) (UniProt P42227). Briefly: Stimulation of STAT3 phosphorylation at Y705 residue in mouse RAW264.7 cells at 300 nM measured after 4 to 24 hrs by Western blot analysis. Type of data set: cell-based. In outline: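 Cell lysates separated by SDS-PAGE, transferred to PVDF and probed for Akt, p-Akt(308), p-Akt(473), Stat3, p-Stat3(Y705), Stat6 and p-Stat6; ECL detection, GAPDH as loading control.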
Background: In western blotting, separated proteins are transferred to a membrane and probed.

Each structure is given as a SMILES string. The source made the active and inactive calls. No cut-off for these calls is given here.

Signal transducer and activator of transcription 3 (Mus musculus), sequence (P42227 whole entry): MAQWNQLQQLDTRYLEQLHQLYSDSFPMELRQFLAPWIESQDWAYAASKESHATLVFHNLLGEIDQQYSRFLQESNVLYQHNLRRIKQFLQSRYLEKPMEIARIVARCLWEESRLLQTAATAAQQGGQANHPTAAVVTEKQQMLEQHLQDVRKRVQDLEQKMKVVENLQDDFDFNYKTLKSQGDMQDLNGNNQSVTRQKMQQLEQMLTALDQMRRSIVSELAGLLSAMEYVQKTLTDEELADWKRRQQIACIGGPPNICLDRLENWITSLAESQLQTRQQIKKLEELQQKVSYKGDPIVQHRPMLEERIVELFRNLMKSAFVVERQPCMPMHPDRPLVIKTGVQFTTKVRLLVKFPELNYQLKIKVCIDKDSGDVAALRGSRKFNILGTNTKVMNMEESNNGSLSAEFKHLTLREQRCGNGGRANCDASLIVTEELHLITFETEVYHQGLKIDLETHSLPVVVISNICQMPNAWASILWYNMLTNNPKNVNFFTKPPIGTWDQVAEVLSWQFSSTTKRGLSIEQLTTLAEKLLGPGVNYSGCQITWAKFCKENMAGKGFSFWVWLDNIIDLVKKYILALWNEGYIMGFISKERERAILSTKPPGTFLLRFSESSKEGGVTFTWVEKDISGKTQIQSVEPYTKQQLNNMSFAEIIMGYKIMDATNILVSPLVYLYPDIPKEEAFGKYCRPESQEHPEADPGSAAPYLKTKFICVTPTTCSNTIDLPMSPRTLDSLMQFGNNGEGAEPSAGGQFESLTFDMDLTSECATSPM

Broadly, the AUC(0-inf) is total exposure, with the tail of the curve extrapolated. Broadly, the Cmax is the maximum level reached in the sampled fluid or tissue. The bioavailability is dose-corrected exposure relative to a reference, in per cent. By AUC(0-t) is commonly meant exposure summed from dosing to a finite time, without extrapolation to infinity. Low readings indicate low exposure, high ones high exposure. As for `Cl.Cn1ncc(Cl)c1-c1ccc(C(=O)N[C@@H]2CNCC[C@H]2c2cccc(F)c2)cc1`, the Activity in [1] was determined as 12.7%; in data set [2], 4.5%; in data set [3], 11.4%. Further, the outcome in data set [4], in data set [5], in data set [8], in data set [9], in data set [15] and in [16] was Active. The inhibition entry in [6] and in [7] was “Active” each time. This molecule also returned an AUC(0-inf) in [10] of 1870 ng·h/mL. Besides, the concentration in [11] peaked (Cmax) at 1000 ng/mL. Besides, the bioavailability in [12] turned out to be 50.6%. The molecule further registered an AUC(0-t) in data set [13] of 4670 ng·h/mL. For the same molecule, the fold induction at 0.3 µM in data set [14] worked out at 1.47.
